Measurements published in publication PMC6620733 (Biochemistry, 2019).
Read-outs that look alike come from different tables or passages of the source.

Legend:
full-length Munc13-1 [1] = target: T1, full-length Munc13-1 (Rattus norvegicus, UniProt Q62768); experiment: In vitro [3H]PDBu binding assay, full-length Munc13-1
Munc13-1 C1 domain WT = Munc13-1 C1 domain WT (Rattus norvegicus, UniProt Q62768); experiment: In vitro [3H]PDBu binding assay, isolated Munc13-1 C1 domain; settings: for Kd: read-out: Kd for PDBu; for affinity better than that of PDBu: isolated C1 domain
Munc13-1 C1 W22A mutant = Munc13-1 C1 W22A mutant (Rattus norvegicus, UniProt Q62768, W588A); experiment: In vitro [3H]PDBu binding assay, Munc13-1 C1 domain W22A; settings: for decrease in affinity of W588A (W22A) mutant C1 domain versus WT: 100% PS
full-length Munc13-1 [2] = target: T1, full-length Munc13-1; assay type: cell-based
Procedure, shortened: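 Living HT22 cells (passages 2–16) are transfected with GFP-tagged full-length Munc13-1 (X-tremeGENE HP), then transferred after 24 h into phenol red-free DMEM with 1% FBS. Test compound at 10, 100 or 1000 nM is added at time zero. Confocal imaging every 30 s (488 nm excitation, 500–530 nm emission). Plasma membrane/cytoplasm mean intensity ratio is normalized to time zero. 5–9 cells per concentration, three independent experiments; saturated cells excluded.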

Munc13-1 [3] = target: T2, Munc13-1 (Rattus norvegicus, UniProt Q62768); assay type: cell-based; settings: HT22 cells, 0–2 μM, 5 min, confocal
Procedure, shortened: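 HT22 cells are seeded on coverslips at 6 × 10^4/well and, at 70–80% confluency, transfected with Munc13-1-GFP (Lipofectamine, antibiotic-free DMEM). They are exposed to 0.1–2 μM test compound for 5 min, then fixed in 4% PFA for 10 min and imaged by confocal at 63×. Read-out is the ratio of mean membrane intensity (outer 300 nm) to whole-cell intensity. Statistics use two-way ANOVA with Tukey.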

Munc13-1 [4] = target: T2, Munc13-1; experiment: Cell fractionation and Western blot of HT22 cells expressing GFP-tagged Munc13-1; assay type: cell-based; settings: 1 μM, 5 min, cell fractionation and immunoblot
Procedure, shortened: (§1)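 Transfected HT22 cells (DMEM, 10% FBS, 70–80% confluent, Lipofectamine, antibiotic-free medium) express GFP-Munc13-1 or GFP-bMunc13-2 and are treated with 1 μM test compound. A kit separates the fractions: cytosolic buffer spin at 500g, 5 min; pellet in membrane buffer, 4 °C, 10 min, then 3000g, 5 min. 40 μg protein is run on 4–15% SDS–PAGE (membrane samples unheated). Probes are anti-GFP 1:500, Na,K-ATPase and β-actin 1:2000, with infrared detection.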

Munc13-1^H567K = Munc13-1^H567K (Rattus norvegicus, UniProt Q62768, H567K); assay type: cell-based; settings: HT22 cells, 0–2 μM, 5 min
Procedure, shortened: (§2)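 Fixed-cell confocal: HT22 cells in DMEM with 10% FBS and 2 mM glutamine are seeded on coverslips 24 h before transfection. At 70–80% confluence they are transfected (Lipofectamine 3000) with GFP-tagged mutant Munc13-1 plasmid in antibiotic-free medium. Treatment with test compound or PMA at 0.1–2 μM, then fixation in 4% PFA for 10 min and imaging at 63×. Ratio of mean membrane (outer 300 nm) to whole-cell GFP intensity.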

bMunc13-2 [5] = target: T3, bMunc13-2 (Rattus norvegicus, UniProt Q62769); assay type: cell-based; settings: HT22 cells, immunoblotting (1 μM) and confocal microscopy (0–2 μM), 5 min
T3 sequence (Q62769 1-1985 isoform Q62769-2): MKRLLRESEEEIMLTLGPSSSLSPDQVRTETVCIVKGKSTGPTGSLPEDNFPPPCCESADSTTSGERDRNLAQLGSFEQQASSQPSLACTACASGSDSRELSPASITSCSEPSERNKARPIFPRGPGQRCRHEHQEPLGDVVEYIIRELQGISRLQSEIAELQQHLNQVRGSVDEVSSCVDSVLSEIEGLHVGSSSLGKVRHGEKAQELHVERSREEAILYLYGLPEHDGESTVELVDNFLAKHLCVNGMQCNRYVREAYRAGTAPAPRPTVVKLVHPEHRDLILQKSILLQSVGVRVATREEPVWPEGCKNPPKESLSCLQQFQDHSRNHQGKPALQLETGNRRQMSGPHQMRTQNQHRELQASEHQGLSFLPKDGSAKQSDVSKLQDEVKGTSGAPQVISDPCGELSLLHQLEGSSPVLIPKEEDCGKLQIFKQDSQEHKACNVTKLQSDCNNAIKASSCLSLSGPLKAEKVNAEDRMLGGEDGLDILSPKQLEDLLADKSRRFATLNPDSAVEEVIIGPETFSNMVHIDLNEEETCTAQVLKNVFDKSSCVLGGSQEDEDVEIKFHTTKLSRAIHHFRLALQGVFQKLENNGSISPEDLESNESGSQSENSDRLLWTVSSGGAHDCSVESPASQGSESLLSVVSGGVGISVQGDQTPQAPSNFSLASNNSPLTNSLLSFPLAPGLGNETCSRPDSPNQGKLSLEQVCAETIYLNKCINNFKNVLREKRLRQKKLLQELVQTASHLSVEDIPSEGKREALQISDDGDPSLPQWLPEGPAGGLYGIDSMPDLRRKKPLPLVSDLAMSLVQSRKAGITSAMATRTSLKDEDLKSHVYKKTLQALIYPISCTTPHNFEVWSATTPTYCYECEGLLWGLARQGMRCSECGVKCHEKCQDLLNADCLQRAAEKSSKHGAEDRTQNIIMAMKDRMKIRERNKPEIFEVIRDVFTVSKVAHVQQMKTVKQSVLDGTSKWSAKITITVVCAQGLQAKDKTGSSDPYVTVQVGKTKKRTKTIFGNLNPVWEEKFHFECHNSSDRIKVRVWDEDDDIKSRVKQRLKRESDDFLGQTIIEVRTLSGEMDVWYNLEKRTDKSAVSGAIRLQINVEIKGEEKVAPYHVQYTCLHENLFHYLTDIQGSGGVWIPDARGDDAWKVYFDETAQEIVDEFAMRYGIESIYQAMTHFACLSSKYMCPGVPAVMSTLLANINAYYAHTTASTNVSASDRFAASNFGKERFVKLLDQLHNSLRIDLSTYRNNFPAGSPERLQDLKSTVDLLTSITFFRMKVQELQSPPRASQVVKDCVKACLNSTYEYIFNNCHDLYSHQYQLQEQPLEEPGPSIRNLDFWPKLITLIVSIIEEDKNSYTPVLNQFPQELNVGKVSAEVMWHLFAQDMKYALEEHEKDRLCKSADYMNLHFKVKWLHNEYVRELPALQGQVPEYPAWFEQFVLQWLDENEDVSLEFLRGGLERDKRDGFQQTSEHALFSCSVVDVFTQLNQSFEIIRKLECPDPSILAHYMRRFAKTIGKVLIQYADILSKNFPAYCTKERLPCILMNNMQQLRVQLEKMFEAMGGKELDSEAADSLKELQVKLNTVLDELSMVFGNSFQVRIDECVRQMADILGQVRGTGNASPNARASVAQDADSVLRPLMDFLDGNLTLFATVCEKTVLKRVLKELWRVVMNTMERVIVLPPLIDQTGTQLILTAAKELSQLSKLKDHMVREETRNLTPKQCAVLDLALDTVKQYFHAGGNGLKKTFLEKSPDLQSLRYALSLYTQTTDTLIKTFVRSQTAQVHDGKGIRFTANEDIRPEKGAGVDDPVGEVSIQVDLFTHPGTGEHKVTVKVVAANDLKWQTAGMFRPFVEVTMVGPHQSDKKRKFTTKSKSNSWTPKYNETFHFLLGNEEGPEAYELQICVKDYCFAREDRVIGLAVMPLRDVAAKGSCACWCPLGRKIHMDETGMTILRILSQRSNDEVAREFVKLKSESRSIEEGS
Procedure, shortened: as §1

Munc13-1^W588A = Munc13-1^W588A (Rattus norvegicus, UniProt Q62768, W588A); assay type: cell-based; settings: HT22 cells, 1 μM, 5 min
Procedure, shortened: as §2

Munc13-1 C1 domain = Munc13-1 C1 domain (Rattus norvegicus, UniProt Q62768); assay type: cell-based; settings: living HT22 cells, 1 μM
Procedure, shortened: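 Live-cell imaging, C1 domain: HT22 cells (passages 2–16; high-glucose DMEM, 10% FBS, 2 mM L-glutamine) are transfected with GFP-tagged Munc13-1 C1 domain (X-tremeGENE HP). After 24 h they are moved to phenol red-free DMEM with 1% FBS. Test compound 1 μM is added at time zero, with confocal images every 30 s (488 nm excitation, 500–530 nm emission). Cytoplasm/nucleus intensity ratio is normalized to time zero. 11–16 cells per treatment, three independent experiments; saturated cells excluded.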

ubMunc13-2 = ubMunc13-2 (Rattus norvegicus, UniProt Q62769); experiment: Translocation of GFP-tagged ubMunc13-2 in living HT22 cells; assay type: cell-based; settings: living HT22 cells, 10, 100, 1000 nM, 0–15 min
Procedure, shortened: (§3)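 GFP-tagged bMunc13-2 or ubMunc13-2 is expressed in living HT22 cells (passages 2–16, X-tremeGENE HP transfection). Imaging is in phenol red-free DMEM with 1% FBS, 24 h post-transfection. Test compound at 10, 100 or 1000 nM is added at time zero, with confocal frames every 30 s (488/500–530 nm). Plasma membrane/cytoplasm ratio is normalized to time zero. bMunc13-2: 3–6 cells per concentration; ubMunc13-2: 5–9 cells; three independent experiments.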

bMunc13-2 [6] = target: T3, bMunc13-2; experiment: Translocation of GFP-tagged bMunc13-2 in living HT22 cells; assay type: cell-based; settings: living HT22 cells, 10, 100, 1000 nM, 0–15 min
Procedure, shortened: as §3

PKCδ = PKCδ (Homo sapiens, UniProt Q05655); experiment: Translocation of GFP-tagged PKCδ in living HT22 cells; assay type: cell-based
PKCδ, sequence (Q05655 whole entry): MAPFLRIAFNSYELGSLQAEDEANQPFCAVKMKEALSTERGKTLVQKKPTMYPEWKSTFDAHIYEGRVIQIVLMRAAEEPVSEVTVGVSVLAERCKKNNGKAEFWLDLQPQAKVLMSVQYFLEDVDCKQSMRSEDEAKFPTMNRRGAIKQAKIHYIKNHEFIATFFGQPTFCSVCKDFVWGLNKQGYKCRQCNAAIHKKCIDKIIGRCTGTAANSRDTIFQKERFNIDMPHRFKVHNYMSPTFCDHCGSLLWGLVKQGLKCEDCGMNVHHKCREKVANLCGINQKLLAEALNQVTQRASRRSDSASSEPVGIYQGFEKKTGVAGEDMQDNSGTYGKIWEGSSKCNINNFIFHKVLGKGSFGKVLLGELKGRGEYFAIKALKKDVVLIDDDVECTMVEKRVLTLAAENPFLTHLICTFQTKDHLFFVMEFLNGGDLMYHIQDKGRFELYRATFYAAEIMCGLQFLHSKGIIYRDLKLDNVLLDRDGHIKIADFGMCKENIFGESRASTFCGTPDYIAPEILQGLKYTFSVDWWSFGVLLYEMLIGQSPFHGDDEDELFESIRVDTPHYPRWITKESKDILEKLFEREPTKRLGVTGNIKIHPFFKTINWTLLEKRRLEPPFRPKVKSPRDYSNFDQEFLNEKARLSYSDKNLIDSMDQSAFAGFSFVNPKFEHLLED
Procedure, shortened: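 For PKCδ, living HT22 cells (passages 2–16) transiently express GFP-tagged PKCδ (X-tremeGENE HP). After 24 h, medium is changed to phenol red-free DMEM with 1% FBS. Test compound at 10, 100 or 1000 nM is added at time zero, with confocal imaging every 30 s (488 nm excitation, 500–530 nm emission). Nuclear membrane/cytoplasm intensity ratio is normalized to time zero. 4–7 cells per concentration, three independent experiments.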

[7] = system: endogenous Munc13-1 in HT22 cells; experiment: Expression of endogenous Munc13-1 in differentiated HT22 cells; assay type: cell-based, mouse; settings: 24 h
Procedure, shortened: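 Endogenous protein by Western blot: HT22 cells are differentiated in NeuroBasal medium with […], cAMP, L-glutamine and antibiotics. At 48–72 h after day 0, test compound is added at 0.1 or 0.5 μM for 24 h. Lysis in modified RIPA with protease/phosphatase inhibitors, sonication, 14000g 30 min at 4 °C. 7.5–10% SDS–PAGE, nitrocellulose, 2.5% BSA block. Anti-Munc13-1 1:500 and β-actin 1:5000, HRP secondary, ECL. Densitometric Munc13-1:β-actin ratio.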

[8] = system: endogenous Munc13-1 in primary hippocampal neurons; experiment: Expression of endogenous Munc13-1 in primary hippocampal neurons; assay type: cell-based; settings: mouse primary hippocampal neurons, 0.1 or 0.5 μM, 24 h
Procedure, shortened: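 Hippocampi come from E18 mouse pups and are dissociated with trypsin/EDTA (20 min, 37 °C). Cells are plated at 8 × 10^4/well on poly-D-lysine coverslips in B-27 medium, and 7–8-day cultures are treated with 0.1 or 0.5 μM for 24 h. Cells are fixed in 4% PFA for 15 min and stained overnight at 4 °C with anti-Munc13-1 1:500, Tuj1 1:1000 and DAPI. Cytosolic Munc13-1 is measured by confocal in 3 wells × 3 cells per group.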

[9] = read-out: Kd for PDBu, 100:0 PS/PC

How did the Kd (full-length Munc13-1 [1]; [9]) turn out when `CCCC(=O)O[C@@H]1[C@@H](C)[C@@]2(O)[C@@H](C=C(CO)C[C@]3(O)C(=O)C(C)=C[C@@H]23)[C@@H]2C(C)(C)[C@]12OC(=O)CCC` [PDBu, Phorbol 12,13-dibutyrate] was run?
Its Kd is 7.09 ± 0.53 nM.

And the Ki (full-length Munc13-1 [1]; read-out: Ki for PDBu, 100% PS, measured in parallel with bryostatin 1)?
The Ki was 7.1 ± 0.5 nM.

And the Kd (Munc13-1 C1 domain WT; 5:95 PS/PC)?
Its Kd is 82 ± 15 nM.

And the Kd (Munc13-1 C1 domain WT; 20:80 PS/PC)?
The Kd was 69.5 ± 4.8 nM.

What about the Kd (Munc13-1 C1 domain WT; 100:0 PS/PC) of the same compound?
The Kd was 124 ± 13 nM.

What about the Ki (Munc13-1 C1 domain WT; read-out: Ki for PDBu, PS/PC (20:80, w:w), assayed in parallel) of the same compound?
The Ki was 69.5 ± 4.8 nM.

What about the Ki (Munc13-1 C1 domain WT; read-out: Ki for PDBu, PS/PC (100:0)) of the same compound?
Its Ki is 124 ± 13 nM.

What about the “decrease in affinity of W588A (W22A) mutant C1 domain versus WT” value (Munc13-1 C1 W22A mutant) of the same compound?
Its value is 6.5 fold.

What about the Kd (Munc13-1 C1 W22A mutant; [9]) of the same compound?
Its Kd is 809 ± 8.1 nM.

What about the “effectiveness for inducing translocation relative to bryostatin 1” value (full-length Munc13-1 [2]; living HT22 cells, 1 μM) of the same compound?
Its value is “modestly less effective than was bryostatin 1”.

Which results are given for `CCCCCCCCCCCCCC(=O)O[C@@H]1[C@@H](C)[C@@]2(O)[C@@H](C=C(CO)C[C@]3(O)C(=O)C(C)=C[C@@H]23)[C@@H]2C(C)(C)[C@]12OC(C)=O` [PMA, phorbol 12-myristate 13-acetate]?
translocation of Munc13-1 to the plasma membrane (Munc13-1 [3]): induced translocation of Munc13-1 to the plasma membrane; transfer of Munc13-1 to membrane fraction (Munc13-1 [4]): caused Munc13-1 to transfer to the membrane fraction; translocation (localization change) of Munc13-1 H567K (Munc13-1^H567K): no significant changes in localization; translocation of GFP-tagged bMunc13-2 (bMunc13-2 [5]): translocation similar to that of GFP-tagged Munc13-1

`CCC/C=C/C=C/C(=O)O[C@H]1/C(=C/C(=O)OC)C[C@H]2C[C@H]([C@@H](C)O)OC(=O)C[C@H](O)C[C@@H]3C[C@H](OC(C)=O)C(C)(C)[C@](O)(C[C@@H]4C/C(=C/C(=O)OC)C[C@H](/C=C/C(C)(C)[C@]1(O)O2)O4)O3` [bryostatin 1] was tested. Which Ki (full-length Munc13-1 [1]) did it give?
Its Ki is 0.45 ± 0.04 nM.

And the “affinity better than that of PDBu” value (full-length Munc13-1 [1]; full-length Munc13-1, 100% PS)?
Its value is “approximately 15 fold”.

What about the Ki (Munc13-1 C1 domain WT; Ki for bryostatin 1, 5:95 PS/PC, 100 μg/mL lipid, 0.1 mM Ca2+, 100 nM [3H]PDBu) of the same compound?
Its Ki is 22.8 ± 1.8 nM.

What about the Ki (Munc13-1 C1 domain WT; Ki for bryostatin 1, 20:80 PS/PC, 100 μg/mL lipid, 0.1 mM Ca2+, 100 nM [3H]PDBu) of the same compound?
Its Ki is 22.7 nM.

And the Ki (Munc13-1 C1 domain WT; Ki for bryostatin 1, 100:0 PS/PC, 100 μg/mL lipid, 0.1 mM Ca2+, 100 nM [3H]PDBu)?
Its Ki is 8.07 ± 0.9 nM.

What about the “affinity better than that of PDBu” value (Munc13-1 C1 domain WT; 100% PS) of the same compound?
Its value is 15 fold.

What about the “affinity better than that of PDBu” value (Munc13-1 C1 domain WT; lower PS concentrations) of the same compound?
Its value is 3 fold.

And the Ki (Munc13-1 C1 W22A mutant)?
The Ki was 54 ± 12 nM.

What about the “decrease in affinity of W588A (W22A) mutant C1 domain versus WT” value (Munc13-1 C1 W22A mutant) of the same compound?
Its value is 6.6 fold.

And the “translocation of Munc13-1 to the plasma membrane” value (Munc13-1 [3])?
The value was “induced translocation of Munc13-1 to the plasma membrane”.

What about the “transfer of Munc13-1 to membrane fraction” value (Munc13-1 [4]) of the same compound?
The value was “caused Munc13-1 to transfer to the membrane fraction”.

What about the “translocation (localization change) of Munc13-1 H567K” value (Munc13-1^H567K) of the same compound?
The value was “no significant changes in localization”.

What about the “translocation of full-length Munc13-1 W588A” value (Munc13-1^W588A) of the same compound?
The value was “translocation was lost”.

What about the “translocation of GFP-C1 domain” value (Munc13-1 C1 domain) of the same compound?
The value was “translocated within 5–20 min from the nucleus to internal membranes but not to the plasma membrane”.

What about the “stimulation of translocation at 100 nM as fraction of that caused by 1000 nM” value (full-length Munc13-1 [2]; Munc13-1, 15 min value) of the same compound?
The value was 30%.

What about the “translocation of full-length Munc13-1” value (full-length Munc13-1 [2]; living HT22 cells, 1 μM) of the same compound?
Its value is “translocated to the plasma membrane”.

What about the “translocation of ubMunc13-2” value (ubMunc13-2) of the same compound?
The value was “clear translocation”.

What about the “translocation of bMunc13-2” value (bMunc13-2 [6]) of the same compound?
The value was “clear translocation”.

What about the “stimulation of translocation at 100 nM as fraction of that caused by 1000 nM” value (PKCδ; PKCδ, 15 min value) of the same compound?
The value was 63%.

And the “translocation of PKCδ” value (PKCδ; living HT22 cells, 10, 100, 1000 nM, 0–15 min)?
Its value is “induces translocation of PKCδ to the nuclear membrane and to internal membranes, rather than to the plasma membrane”.

What about the “translocation of GFP-tagged bMunc13-2” value (bMunc13-2 [5]) of the same compound?
The value was “translocation similar to that of GFP-tagged Munc13-1”.

And the “level of endogenous Munc13-1 staining” value ([7]; 0.1 and 0.5 μM, immunostaining)?
The value was “increased with both doses”.

What about the “endogenous Munc13-1 levels by Western blot” value ([7]; 0.1 or 0.5 μM) of the same compound?
The value was “increased”.

What about the “expression of endogenous Munc13-1 in cytosol” value [8] of the same compound?
Its value is “significantly increased the level of expression of Munc13-1”.
